The M2OR odorant receptor database

Experiments:
Conditions in all cases: stereoisomer not certain
[1] = target: T1, OR13C2 (Homo sapiens) (UniProt Q8NGS9)
T1 sequence (whole entry): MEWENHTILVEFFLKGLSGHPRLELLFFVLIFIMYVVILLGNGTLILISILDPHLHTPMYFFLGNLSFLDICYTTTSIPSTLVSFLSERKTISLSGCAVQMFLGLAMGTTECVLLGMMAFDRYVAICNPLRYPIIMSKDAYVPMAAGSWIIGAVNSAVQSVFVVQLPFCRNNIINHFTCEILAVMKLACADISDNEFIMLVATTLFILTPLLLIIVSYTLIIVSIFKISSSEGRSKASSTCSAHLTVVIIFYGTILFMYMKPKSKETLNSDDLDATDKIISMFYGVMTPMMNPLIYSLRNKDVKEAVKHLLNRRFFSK
In short: (§1)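 Each receptor–molecule pair is labelled responsive or non-responsive (inactive) according to whether the original authors judged the measured signal statistically different from baseline. The data were taken from the main text and supplementary material of published papers and checked for typos and inconsistencies. Assay methods differed by source, with transient luciferase assays in mammalian cell lines being common.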

[2] = target: T2, OR13C3 (Homo sapiens) (UniProt Q8NGS6)
T2 sequence (whole entry): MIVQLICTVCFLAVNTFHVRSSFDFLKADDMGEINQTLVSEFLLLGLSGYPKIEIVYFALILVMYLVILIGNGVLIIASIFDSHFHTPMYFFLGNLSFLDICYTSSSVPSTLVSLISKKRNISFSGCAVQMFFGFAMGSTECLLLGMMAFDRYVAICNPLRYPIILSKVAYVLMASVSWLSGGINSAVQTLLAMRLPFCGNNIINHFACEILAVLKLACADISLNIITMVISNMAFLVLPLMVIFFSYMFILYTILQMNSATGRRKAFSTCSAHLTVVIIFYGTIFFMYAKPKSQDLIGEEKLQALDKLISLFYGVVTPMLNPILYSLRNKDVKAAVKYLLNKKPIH
In short: as §1

[3] = target: T3, OR13C4 (Homo sapiens) (UniProt Q8NGS5)
T3 sequence (whole entry): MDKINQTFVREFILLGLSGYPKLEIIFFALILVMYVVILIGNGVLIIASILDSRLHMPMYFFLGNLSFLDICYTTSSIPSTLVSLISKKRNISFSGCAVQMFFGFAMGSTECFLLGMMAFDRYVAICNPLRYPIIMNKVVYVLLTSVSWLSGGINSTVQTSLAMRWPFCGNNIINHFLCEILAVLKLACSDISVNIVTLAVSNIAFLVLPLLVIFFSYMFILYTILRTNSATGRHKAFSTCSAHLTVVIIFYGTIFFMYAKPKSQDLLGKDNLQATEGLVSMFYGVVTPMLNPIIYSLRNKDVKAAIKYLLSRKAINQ
In short: as §1

[4] = target: T4, OR13C5 (Homo sapiens) (UniProt Q8NGS8)
T4 sequence (whole entry): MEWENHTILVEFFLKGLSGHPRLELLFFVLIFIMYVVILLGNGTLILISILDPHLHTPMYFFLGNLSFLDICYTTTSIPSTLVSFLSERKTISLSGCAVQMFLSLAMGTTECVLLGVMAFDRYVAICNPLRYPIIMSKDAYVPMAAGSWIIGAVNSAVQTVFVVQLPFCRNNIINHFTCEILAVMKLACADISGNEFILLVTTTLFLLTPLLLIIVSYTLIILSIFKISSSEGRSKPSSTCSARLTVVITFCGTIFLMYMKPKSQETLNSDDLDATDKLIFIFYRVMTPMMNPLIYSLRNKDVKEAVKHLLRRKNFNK
In short: as §1

[5] = target: T5, OR13C8 (Homo sapiens) (UniProt Q8NGS7)
T5 sequence (whole entry): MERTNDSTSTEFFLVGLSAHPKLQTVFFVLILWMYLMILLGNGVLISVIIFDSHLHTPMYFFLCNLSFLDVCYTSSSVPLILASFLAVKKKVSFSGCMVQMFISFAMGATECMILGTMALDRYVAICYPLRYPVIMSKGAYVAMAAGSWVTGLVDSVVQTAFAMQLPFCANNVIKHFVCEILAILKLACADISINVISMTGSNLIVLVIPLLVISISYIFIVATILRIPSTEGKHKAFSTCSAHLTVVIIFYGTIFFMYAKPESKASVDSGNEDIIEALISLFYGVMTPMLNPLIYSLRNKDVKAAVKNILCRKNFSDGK
In short: as §1

[6] = target: T6, OR13C9 (Homo sapiens) (UniProt Q8NGT0)
T6 sequence (whole entry): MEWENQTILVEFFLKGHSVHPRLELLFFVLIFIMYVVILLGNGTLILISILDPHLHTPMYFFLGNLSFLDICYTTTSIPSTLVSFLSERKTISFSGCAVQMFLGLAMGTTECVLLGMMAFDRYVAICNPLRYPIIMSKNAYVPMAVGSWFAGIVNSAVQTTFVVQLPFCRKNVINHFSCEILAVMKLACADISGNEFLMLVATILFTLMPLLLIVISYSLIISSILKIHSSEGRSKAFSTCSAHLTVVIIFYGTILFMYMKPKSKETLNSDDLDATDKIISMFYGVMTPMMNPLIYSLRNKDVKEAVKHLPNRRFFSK
In short: as §1

[7] = target: T7, OR13D1 (Homo sapiens) (UniProt Q8NGV5)
T7 sequence (whole entry): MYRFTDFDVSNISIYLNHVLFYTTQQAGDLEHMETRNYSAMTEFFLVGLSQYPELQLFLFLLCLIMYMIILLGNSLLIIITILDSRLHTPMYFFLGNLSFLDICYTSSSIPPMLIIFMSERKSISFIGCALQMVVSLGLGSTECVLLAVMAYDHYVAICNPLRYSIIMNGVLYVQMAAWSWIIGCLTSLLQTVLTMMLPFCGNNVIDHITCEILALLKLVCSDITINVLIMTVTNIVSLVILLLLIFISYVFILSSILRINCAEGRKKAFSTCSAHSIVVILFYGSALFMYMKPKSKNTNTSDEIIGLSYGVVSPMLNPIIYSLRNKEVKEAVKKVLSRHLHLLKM
In short: as §1

[8] = target: T8, OR13F1 (Homo sapiens) (UniProt Q8NGS4)
T8 sequence (whole entry): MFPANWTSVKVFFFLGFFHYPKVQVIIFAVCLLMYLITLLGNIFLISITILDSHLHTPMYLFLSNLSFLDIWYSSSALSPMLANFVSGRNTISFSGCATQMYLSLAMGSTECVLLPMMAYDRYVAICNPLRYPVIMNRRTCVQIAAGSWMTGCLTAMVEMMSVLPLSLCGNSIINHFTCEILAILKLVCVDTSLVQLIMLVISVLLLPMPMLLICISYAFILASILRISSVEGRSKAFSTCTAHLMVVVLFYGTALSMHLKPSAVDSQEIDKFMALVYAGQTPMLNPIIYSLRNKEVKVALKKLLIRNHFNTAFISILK
In short: as §1

[9] = target: T9, OR13G1 (Homo sapiens) (UniProt Q8NGZ3)
T9 sequence (whole entry): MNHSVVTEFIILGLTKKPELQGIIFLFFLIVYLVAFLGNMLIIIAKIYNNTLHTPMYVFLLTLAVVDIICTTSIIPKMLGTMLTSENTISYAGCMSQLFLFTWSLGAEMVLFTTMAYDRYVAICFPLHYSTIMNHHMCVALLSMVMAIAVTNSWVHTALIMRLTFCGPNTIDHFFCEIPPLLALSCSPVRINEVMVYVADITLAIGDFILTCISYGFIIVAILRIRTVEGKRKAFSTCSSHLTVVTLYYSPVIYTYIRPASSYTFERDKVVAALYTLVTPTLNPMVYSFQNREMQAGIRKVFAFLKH
In short: as §1

[10] = target: T10, OR13H1 (Homo sapiens) (UniProt Q8NG92)
T10 sequence (whole entry): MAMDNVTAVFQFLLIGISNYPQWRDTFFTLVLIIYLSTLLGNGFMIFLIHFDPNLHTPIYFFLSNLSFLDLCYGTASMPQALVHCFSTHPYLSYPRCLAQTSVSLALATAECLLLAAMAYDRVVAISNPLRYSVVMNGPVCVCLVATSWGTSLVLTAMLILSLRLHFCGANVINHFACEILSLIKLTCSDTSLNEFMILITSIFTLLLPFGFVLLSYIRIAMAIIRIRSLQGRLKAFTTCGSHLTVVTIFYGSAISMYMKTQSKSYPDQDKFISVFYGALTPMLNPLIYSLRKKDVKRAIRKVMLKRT
In short: as §1

[11] = target: T11, OR13J1 (Homo sapiens) (UniProt Q8NGT2)
T11 sequence (whole entry): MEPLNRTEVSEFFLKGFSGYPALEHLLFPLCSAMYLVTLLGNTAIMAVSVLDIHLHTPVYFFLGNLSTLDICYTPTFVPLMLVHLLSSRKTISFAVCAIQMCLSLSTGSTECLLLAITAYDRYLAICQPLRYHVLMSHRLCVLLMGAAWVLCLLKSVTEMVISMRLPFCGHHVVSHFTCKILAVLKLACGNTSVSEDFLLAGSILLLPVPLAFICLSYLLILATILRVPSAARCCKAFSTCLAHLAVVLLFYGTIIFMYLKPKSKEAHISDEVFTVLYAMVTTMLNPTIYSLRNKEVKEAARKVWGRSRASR
In short: as §1

[12] = target: T12, OR14A16 (Homo sapiens) (UniProt Q8NHC5)
T12 sequence (whole entry): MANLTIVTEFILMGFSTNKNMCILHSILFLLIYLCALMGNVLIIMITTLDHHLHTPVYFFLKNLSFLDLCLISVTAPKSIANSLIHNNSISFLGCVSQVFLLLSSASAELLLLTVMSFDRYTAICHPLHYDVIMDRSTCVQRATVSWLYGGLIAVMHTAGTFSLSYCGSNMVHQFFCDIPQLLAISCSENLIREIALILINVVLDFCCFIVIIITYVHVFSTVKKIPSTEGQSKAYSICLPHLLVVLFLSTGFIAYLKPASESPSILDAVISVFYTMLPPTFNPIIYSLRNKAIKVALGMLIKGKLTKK
In short: as §1

[13] = target: T13, OR14A2 (Homo sapiens) (UniProt Q96R54)
T13 sequence (whole entry): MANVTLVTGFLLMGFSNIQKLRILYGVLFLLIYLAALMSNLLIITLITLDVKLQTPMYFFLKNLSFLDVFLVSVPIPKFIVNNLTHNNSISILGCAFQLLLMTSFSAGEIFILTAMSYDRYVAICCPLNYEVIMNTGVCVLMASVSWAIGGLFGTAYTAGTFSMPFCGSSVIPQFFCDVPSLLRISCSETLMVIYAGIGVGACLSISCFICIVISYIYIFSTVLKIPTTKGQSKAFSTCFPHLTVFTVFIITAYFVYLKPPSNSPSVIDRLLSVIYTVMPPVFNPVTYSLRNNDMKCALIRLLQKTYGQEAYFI
In short: as §1

[14] = target: T14, OR14C36 (Homo sapiens) (UniProt Q8NHC7)
T14 sequence (whole entry): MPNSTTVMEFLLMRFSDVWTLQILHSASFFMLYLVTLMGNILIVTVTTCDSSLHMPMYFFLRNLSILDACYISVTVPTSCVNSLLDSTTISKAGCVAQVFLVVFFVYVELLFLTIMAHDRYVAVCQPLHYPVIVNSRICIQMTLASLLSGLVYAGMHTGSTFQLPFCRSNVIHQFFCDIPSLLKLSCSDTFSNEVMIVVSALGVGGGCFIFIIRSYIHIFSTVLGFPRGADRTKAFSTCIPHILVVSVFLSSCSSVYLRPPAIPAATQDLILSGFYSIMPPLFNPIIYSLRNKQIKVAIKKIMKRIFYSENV
In short: as §1

[15] = target: T15, OR14I1 (Homo sapiens) (UniProt A6ND48)
T15 sequence (whole entry): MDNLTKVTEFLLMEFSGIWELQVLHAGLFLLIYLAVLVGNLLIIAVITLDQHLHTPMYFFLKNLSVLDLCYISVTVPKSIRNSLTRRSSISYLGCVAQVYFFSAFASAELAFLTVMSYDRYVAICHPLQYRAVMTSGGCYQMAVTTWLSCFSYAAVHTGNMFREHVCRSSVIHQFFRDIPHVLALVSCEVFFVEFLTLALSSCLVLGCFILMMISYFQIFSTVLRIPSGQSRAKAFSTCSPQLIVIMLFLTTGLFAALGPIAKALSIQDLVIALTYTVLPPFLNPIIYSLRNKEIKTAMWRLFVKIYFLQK
In short: as §1

[16] = target: T16, OR14J1 (Homo sapiens) (UniProt Q9UGF5)
T16 sequence (whole entry): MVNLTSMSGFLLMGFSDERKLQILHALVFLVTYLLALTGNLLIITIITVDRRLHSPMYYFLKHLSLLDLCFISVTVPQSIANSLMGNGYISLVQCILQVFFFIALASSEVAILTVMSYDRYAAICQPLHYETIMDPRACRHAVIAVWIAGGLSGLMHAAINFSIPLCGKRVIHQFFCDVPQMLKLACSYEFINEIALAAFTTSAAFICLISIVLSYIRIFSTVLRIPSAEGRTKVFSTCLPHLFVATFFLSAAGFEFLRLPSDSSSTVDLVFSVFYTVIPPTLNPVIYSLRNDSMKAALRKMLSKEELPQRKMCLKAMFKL
In short: as §1

[17] = target: T17, OR14K1 (Homo sapiens) (UniProt Q8NGZ2)
T17 sequence (whole entry): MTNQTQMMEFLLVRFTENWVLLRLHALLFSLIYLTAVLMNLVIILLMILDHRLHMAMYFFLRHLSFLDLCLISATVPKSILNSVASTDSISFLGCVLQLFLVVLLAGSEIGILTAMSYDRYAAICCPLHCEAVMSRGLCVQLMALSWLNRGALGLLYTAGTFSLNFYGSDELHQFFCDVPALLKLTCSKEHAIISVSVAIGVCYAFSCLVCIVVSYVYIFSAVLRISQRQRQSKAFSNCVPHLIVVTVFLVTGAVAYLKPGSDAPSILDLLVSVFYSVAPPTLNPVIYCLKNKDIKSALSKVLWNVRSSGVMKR
In short: as §1

[18] = target: T18, OR1A1 (Homo sapiens) (UniProt Q9P1Q5)
T18 sequence (whole entry): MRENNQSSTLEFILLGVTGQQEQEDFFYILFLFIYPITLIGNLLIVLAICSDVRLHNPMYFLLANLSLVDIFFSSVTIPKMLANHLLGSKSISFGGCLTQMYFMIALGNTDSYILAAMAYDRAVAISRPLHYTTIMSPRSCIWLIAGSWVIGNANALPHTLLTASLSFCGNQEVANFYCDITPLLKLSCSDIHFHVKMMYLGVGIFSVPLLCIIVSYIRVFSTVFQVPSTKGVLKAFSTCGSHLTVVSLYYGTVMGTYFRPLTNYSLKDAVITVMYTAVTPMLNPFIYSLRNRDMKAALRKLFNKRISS
In short: as §1

Measured: odorant receptor agonist call;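 note: active if original authors judged signal statistically different from baseline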

CC1=C(O)C(=O)C(C)O1 (stereo not drawn)
inactive: all assays above
